Reference: ChEMBL document CHEMBL4330163, “Veluflavanones A-P, Cytotoxic Geranylated Flavanones from Dalbergia velutina Stems” (J Nat Prod, 2019)

Assays:
Format in all cases: functional, cell-based
HepG2 = assay: Cytotoxicity against human HepG2 cells by MTT assay
Procedure, shortened: (§1)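 Modified MTT colorimetric assay on five human cancer lines (KB epidermoid, HeLa S3 cervical, MCF-7 breast, Hep G2 hepatocellular, HT-29 colon adenocarcinoma). Doxorubicin was run as positive control.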

HeLa S3 = assay: Cytotoxicity against human HeLaS3 cells by MTT assay; procedure, shortened: as §1
MCF7 = assay: Cytotoxicity against human MCF7 cells by MTT assay; procedure, shortened: as §1
KB = assay: Cytotoxicity against human KB cells by MTT assay; procedure, shortened: as §1
HT-29 = assay: Cytotoxicity against human HT-29 cells by MTT assay; procedure, shortened: as §1

## CC(C)=CCCC1(C)Oc2ccc3c(c2CC1O)O[C@H](c1ccc(O)cc1)CC3=O (stereo not given in full)
HepG2
  IC50: > 10 µM
HeLa S3
  IC50: > 10 µM
MCF7
  IC50: > 10 µM
KB
  IC50: > 10 µM
HT-29
  IC50: > 10 µM

## C=C(C)/C=C/CC1(C)CCc2c(ccc3c2O[C@H](c2ccc(O)cc2)CC3=O)O1 (stereo not given in full)
HepG2
  IC50: > 10 µM
HeLa S3
  IC50: > 10 µM
MCF7
  IC50: > 10 µM
KB
  IC50: > 10 µM
HT-29
  IC50: > 10 µM

## C=C(C)C(O)CC/C(C)=C/Cc1c(O)ccc2c1O[C@H](c1ccc(O)cc1)CC2=O (stereo not given in full)
HepG2
  IC50: > 10 µM
HeLa S3
  IC50: > 10 µM
MCF7
  IC50: > 10 µM
KB
  IC50: > 10 µM
HT-29
  IC50: > 10 µM

## C/C(=C\Cc1c(O)ccc2c1O[C@H](c1ccc(O)cc1)CC2=O)C/C=C/C(C)(C)O
HepG2
  IC50: > 10 µM
HeLa S3
  IC50: > 10 µM
MCF7
  IC50: > 10 µM
KB
  IC50: > 10 µM
HT-29
  IC50: > 10 µM

## C=C(C)C(O)CCC1(C)CCc2c(ccc3c2O[C@H](c2ccc(O)cc2)CC3=O)O1 (stereo not given in full)
HepG2
  IC50: > 10 µM
HeLa S3
  IC50: > 10 µM
MCF7
  IC50: > 10 µM
KB
  IC50: > 10 µM
HT-29
  IC50: > 10 µM

## CC1=CCC(O)C(C)(C)C1Cc1c(O)ccc2c1O[C@H](c1ccc(O)cc1)CC2=O (stereo not given in full)
HepG2
  IC50: > 10 µM
HeLa S3
  IC50: > 10 µM
MCF7
  IC50: > 10 µM
KB
  IC50: > 10 µM
HT-29
  IC50: > 10 µM

## COC(C)(C)/C=C/CC1(C)CCc2c(ccc3c2O[C@H](c2ccc(O)cc2)CC3=O)O1 (stereo not given in full)
HepG2
  IC50: > 10 µM
HeLa S3
  IC50: 8.6 µM
MCF7
  IC50: > 10 µM
KB
  IC50: > 10 µM
HT-29
  IC50: > 10 µM

## CC(C)=CCC/C(C)=C/Cc1c(O)ccc2c1O[C@H](c1ccc(O)cc1)CC2=O
HepG2
  IC50: > 10 µM
HeLa S3
  IC50: > 10 µM
MCF7
  IC50: > 10 µM
KB
  IC50: > 10 µM
HT-29
  IC50: > 10 µM

## CC(C)=CCCC1(C)CCc2c(ccc3c2O[C@H](c2ccc(O)cc2)CC3=O)O1 (stereo not given in full)
HepG2
  IC50: > 10 µM
HeLa S3
  IC50: 8.1 µM
MCF7
  IC50: 9.9 µM
KB
  IC50: 9.9 µM
HT-29
  IC50: > 10 µM

## CC(C)=CCCC(C)(O)C1Cc2c(ccc3c2O[C@H](c2ccc(O)cc2)CC3=O)O1 (stereo not given in full)
HepG2
  IC50: > 10 µM
HeLa S3
  IC50: > 10 µM
MCF7
  IC50: > 10 µM
KB
  IC50: > 10 µM
HT-29
  IC50: > 10 µM

## COC(C)(C)/C=C/C/C(C)=C/Cc1c(O)ccc2c1O[C@H](c1ccc(O)cc1)CC2=O
HepG2
  IC50: > 10 µM
HeLa S3
  IC50: > 10 µM
MCF7
  IC50: > 10 µM
KB
  IC50: > 10 µM
HT-29
  IC50: > 10 µM

## CC1(CCC(O)C(C)(C)O)CCc2c(ccc3c2O[C@H](c2ccc(O)cc2)CC3=O)O1 (stereo not given in full)
HepG2
  IC50: > 10 µM
HeLa S3
  IC50: > 10 µM
MCF7
  IC50: > 10 µM
KB
  IC50: > 10 µM
HT-29
  IC50: > 10 µM

## CC(C)=CCCC1(C)CCc2c(cc(O)c3c2O[C@H](c2ccc(O)cc2)CC3=O)O1 (stereo not given in full)
HepG2
  IC50: > 10 µM
HeLa S3
  IC50: 9.9 µM
MCF7
  IC50: > 10 µM
KB
  IC50: > 10 µM
HT-29
  IC50: > 10 µM

## CC(C)(O)/C=C/CC1(C)CCc2c(ccc3c2O[C@H](c2ccc(O)cc2)CC3=O)O1 (stereo not given in full)
HepG2
  IC50: > 10 µM
HeLa S3
  IC50: 6.6 µM
MCF7
  IC50: > 10 µM
KB
  IC50: > 10 µM
HT-29
  IC50: > 10 µM

## C=C(CCC=C(C)C)C(O)Cc1c(O)ccc2c1O[C@H](c1ccc(O)cc1)CC2=O (stereo not given in full)
HepG2
  IC50: > 10 µM
HeLa S3
  IC50: > 10 µM
MCF7
  IC50: > 10 µM
KB
  IC50: > 10 µM
HT-29
  IC50: > 10 µM

## CC1(CCC2OC2(C)C)CCc2c(ccc3c2O[C@H](c2ccc(O)cc2)CC3=O)O1 (stereo not given in full)
HepG2
  IC50: > 10 µM
HeLa S3
  IC50: 8.3 µM
MCF7
  IC50: > 10 µM
KB
  IC50: > 10 µM
HT-29
  IC50: > 10 µM

## COC(C=C(C)C)C/C(C)=C/Cc1c(O)ccc2c1O[C@H](c1ccc(O)cc1)CC2=O (stereo not given in full)
HepG2
  IC50: > 10 µM
HeLa S3
  IC50: > 10 µM
MCF7
  IC50: > 10 µM
KB
  IC50: > 10 µM
HT-29
  IC50: > 10 µM

## COc1cccc2c1C(=O)c1c(O)c3c(c(O)c1C2=O)C[C@@](O)(C(=O)CO)C[C@@H]3O[C@H]1C[C@H](N)[C@H](O)[C@H](C)O1 [DOXORUBICIN]
HepG2
  IC50: 1.07 µM
HeLa S3
  IC50: 0.03 µM
MCF7
  IC50: 0.61 µM
KB
  IC50: 0.13 µM
HT-29
  IC50: 0.34 µM
